Measurements taken from ChEMBL document CHEMBL1671740, “Increased temperature enhances the antimicrobial effects of daptomycin, vancomycin, tigecycline, fosfomycin, and cefamandole on staphylococcal biofilms” (2010).
Converted amounts (≈) assume the structure as drawn. The source made the active and inactive calls. The rule behind the calls is not given here.

How the values were obtained:
Staphylococcus aureus [1] = test: Antimicrobial activity against Staphylococcus aureus ATCC 29213 administered as powder at 45 degC after 24 hrs; type: functional; conditions: ATCC 29213, 24 h
Method in brief: (§1)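 Antimicrobials, as powder or in solution as used for MIC testing, held at 45°C for 1 and 24 h in three independent experiments. MICs were then determined by the CLSI microtiter plate method in cation-adjusted Mueller-Hinton medium, with MHB containing 50 μg/ml calcium for daptomycin. Values are median (range) […] in mg/liter.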

Staphylococcus aureus [2] = test: Antimicrobial activity against Staphylococcus aureus isolated from human preoperative skin by […]; type: functional
[3] = tested on: Staphylococcus epidermidis; test: Antimicrobial activity against Staphylococcus epidermidis DSM3269 by […]; type: functional
Staphylococcus [4] = test: Antimicrobial activity against coagulase-negative Staphylococcus isolated from human prosthetic joint infection site by […]; type: functional
[5] = tested on: Staphylococcus epidermidis; test: Antimicrobial activity against Staphylococcus epidermidis isolate OR1 treated in solution at 45 degC after 24 hrs; type: functional; conditions: isolate OR1, 24 h; method in brief: as §1
Staphylococcus [6] = test: Antimicrobial activity against Staphylococcus isolates biofilms assessed as decrease in bacterial load at 100 mg/litre at ambient temperature of 35 degC after 24 hrs relative to baseline; type: functional
Method in brief: (§2)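 24-h static biofilms of the staphylococcal isolates were exposed to drug for 24 h at 35, 40 or 45°C. Biofilms were not fixed but scraped off and resuspended in MHB, then serially diluted and 0.1 ml plated on blood agar, read after 48 h at 35°C in ambient air. Done in duplicate as mean log10 CFU/ml; log reduction was taken versus untreated biofilm.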

Staphylococcus [7] = test: Antimicrobial activity against Staphylococcus isolates biofilms assessed as decrease in bacterial load at 5 to 100 mg/litre at ambient temperature of […] after 24 hrs relative to baseline; type: functional, organism-based
Method in brief: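 Static 24-h biofilms of staphylococcal isolates (S. aureus, CoNS) and reference strains were grown at 35°C in calcium-supplemented MHB from a 1:100-diluted McFarland 0.5 inoculum. They were then exposed to drug at 5, 25 or 100 mg/liter for 24 h at 35, 40 or 45°C. Biofilms were scraped into MHB, serially diluted and plated on blood agar (35°C, 48 h), in duplicate, giving mean log10 CFU/ml against untreated.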

Staphylococcus [8] = test: Antimicrobial activity against coagulase-negative Staphylococcus isolated from human preoperative skin by […]; type: functional
Staphylococcus aureus [9] = test: Antimicrobial activity against Staphylococcus aureus ATCC 29213 by […]; type: functional
Staphylococcus aureus [10] = test: Antimicrobial activity against Staphylococcus aureus isolated from human prosthetic joint infection site by […]; type: functional
[11] = tested on: Staphylococcus epidermidis; test: Antimicrobial activity against Staphylococcus epidermidis isolate KO8 isolated from healthy human skin by […]; type: functional
Staphylococcus [12] = test: Antimicrobial activity against Staphylococcus isolates biofilms assessed as decrease in bacterial load at 25 mg/litre at ambient temperature of 45 degC after 24 hrs relative to baseline; type: functional; method in brief: as §2
Staphylococcus [13] = test: Antimicrobial activity against Staphylococcus isolates biofilms assessed as decrease in bacterial load at 100 mg/litre at ambient temperature of 40 degC after 24 hrs relative to baseline; type: functional; method in brief: as §2
Staphylococcus [14] = test: Antimicrobial activity against Staphylococcus isolates biofilms assessed as decrease in bacterial load at 100 mg/litre at ambient temperature of 45 degC after 24 hrs relative to baseline; type: functional; method in brief: as §2

| SMILES | MIC (Staphylococcus aureus [1]) [µg/mL] | MIC (Staphylococcus aureus [2]) [µg/mL] | MIC [3] [µg/mL] | MIC (Staphylococcus [4]) [µg/mL] | MIC [5] [µg/mL] | Activity (Staphylococcus [6]) | Activity (Staphylococcus [7]) | MIC (Staphylococcus [8]) [µg/mL] | MIC (Staphylococcus aureus [9]) [µg/mL] | MIC (Staphylococcus aureus [10]) [µg/mL] | MIC [11] [µg/mL] | fold change (FC) (Staphylococcus [12]) | fold change (FC) (Staphylococcus [6]) | fold change (FC) (Staphylococcus [13]) | fold change (FC) (Staphylococcus [14]) |
| --- | --- | --- | --- | --- | --- | --- | --- | --- | --- | --- | --- | --- | --- | --- | --- |
| CN[C@H](CC(C)C)C(=O)N[C@H]1C(=O)N[C@@H](CC(N)=O)C(=O)N[C@H]2C(=O)N[C@H]3C(=O)N[C@H](C(=O)N[C@H](C(=O)O)c4cc(O)cc(O)c4-c4cc3ccc4O)[C@H](O)c3ccc(c(Cl)c3)Oc3cc2cc(c3O[C@@H]2O[C@H](CO)[C@@H](O)[C@H](O)[C@H]2O[C@H]2C[C@](C)(N)[C@H](O)[C@H](C)O2)Oc2ccc(cc2Cl)[C@H]1O [VANCOMYCIN] | 0.5 (≈ 0.345 µM) | 0.5 (≈ 0.345 µM) | 2 (≈ 1.38 µM) | 2 (≈ 1.38 µM) | 2 (≈ 1.38 µM) | inactive | inactive | 0.75 (≈ 0.518 µM) | 0.5 (≈ 0.345 µM) | 0.5 (≈ 0.345 µM) | 1 (≈ 0.69 µM) | – | – | – | – |
| CCCCCCCCCC(=O)N[C@@H](Cc1c[nH]c2ccccc12)C(=O)N[C@H](CC(N)=O)C(=O)N[C@@H](CC(=O)O)C(=O)N[C@@H]1C(=O)NCC(=O)N[C@@H](CCCN)C(=O)N[C@@H](CC(=O)O)C(=O)N[C@H](C)C(=O)N[C@@H](CC(=O)O)C(=O)NCC(=O)N[C@H](CO)C(=O)N[C@@H]([C@H](C)CC(=O)O)C(=O)N[C@@H](CC(=O)c2ccccc2N)C(=O)O[C@@H]1C | 0.5 (≈ 0.309 µM) | 0.125 (≈ 0.0771 µM) | 0.25 (≈ 0.154 µM) | 0.125 (≈ 0.0771 µM) | 1 (≈ 0.617 µM) | – | – | 0.25 (≈ 0.154 µM) | 0.125 (≈ 0.0771 µM) | 0.125 (≈ 0.0771 µM) | 0.25 (≈ 0.154 µM) | 1.2 | 2 | 3.6 | 3.3 |
